Assay results from different studies.
Protocols differ between the studies behind these lines. pIC50: −log10 of the molar value.
Organism: Aspergillus fumigatus
Observed: microbial growth

O=C1NN=C(N=Cc2ccc(O)c(O)c2)C1=NNn1c(-c2ccccc2)nc2ccccc2c1=O — MIC (broth dilution): 53.5 µM
C[C@@H]1[C@H](O)[C@@H](C)/C=C/C=C/C=C/C=C/C=C/C=C/C=C/[C@H](O[C@@H]2O[C@H](C)[C@@H](O)[C@H](N)[C@@H]2O)C[C@@H]2O[C@](O)(C[C@@H](O)C[C@@H](O)[C@H](O)CC[C@@H](O)C[C@@H](O)CC(=O)O[C@H]1C)C[C@H](O)[C@H]2C(=O)O — MIC (broth dilution; MF5668): 0.5 µg/mL
Clc1ccccc1C(c1ccccc1)(c1ccccc1)n1ccnc1 — inhibition zone (disc diffusion; 20000 µg/mL): 22 mm
C[C@@H]1[C@H](O)[C@@H](C)/C=C/C=C/C=C/C=C/C=C/C=C/C=C/[C@H](O[C@@H]2O[C@H](C)[C@@H](O)[C@H](N)[C@@H]2O)C[C@@H]2O[C@](O)(C[C@@H](O)C[C@@H](O)[C@H](O)CC[C@@H](O)C[C@@H](O)CC(=O)O[C@H]1C)C[C@H](O)[C@H]2C(=O)O — pIC50 (ATCC204305): 6.07
C#CCCCCCCCCCCCC(O)CC(O)CO (stereo not shown) — IC50 (resazurin; ATCC204305): > 200 µg/mL
CC1=NN(CNC(=O)c2ccccc2)C(=O)C1=NNn1c(-c2ccccc2)nc2ccccc2c1=O — MIC (broth dilution): 104 µM
CCCCCCCCCCCCCC(O)CC(O)CO (stereo not shown) — IC50 (resazurin; ATCC204305): > 200 µg/mL
CC1=NN(CNC(=O)c2ccccn2)C(=O)C1=NNn1c(-c2ccccc2)nc2ccccc2c1=O — MIC (broth dilution): 104 µM
C=CCCCCCCCCCCCC(O)CC(O)CO (stereo not shown) — IC50 (resazurin; ATCC204305): > 200 µg/mL
OC(Cn1cncn1)(Cn1cncn1)c1ccc(F)cc1F — MIC (broth dilution; MF5668): > 128 µg/mL
